{"data": "Measurements from different studies", "read-out": "metabolic stability", "species": "human", "note": "Each line is one published result; the experiments were not run side by side."}
{"SMILES": "Cn1nc2c(=O)n(C3CC3)ncc2c1[C@](N)(c1ccc(C(F)(F)F)c(Cl)c1)C1CC1", "test system": "hepatocytes", "conditions": "0.5 µM, pH 7.4", "measurement": "hepatocyte CLint", "result": "< 0.5 µL/min/10⁶ cells"}
{"SMILES": "COc1ccc([C@@H]2Sc3ccccc3N(CCN(C)C)C(=O)[C@@H]2OC(C)=O)cc1", "test system": "liver microsomes", "measurement": "microsomal CLint", "result": "26 µL/min/mg"}
{"SMILES": "O=C(O)Cc1ccccc1Nc1c(Cl)cccc1Cl", "test system": "liver microsomes", "measurement": "scaled CLint", "result": "174 mL/min/kg"}
{"SMILES": "Cc1ccc(Cn2cc(C(=O)NN)c(=O)c3cc(Oc4ccccc4)ccc32)cc1", "test system": "liver microsomes", "conditions": "1 µM", "measurement": "microsomal CLint", "result": "< 11.6 µL/min/mg"}
{"SMILES": "CC[N+]1(C)CCN(c2ccc(C(=O)Nc3cccc(C)n3)cc2)CC1", "test system": "liver microsomes", "measurement": "microsomal CLint", "result": "< 3 µL/min/mg"}
{"SMILES": "Nc1ncnc2c1ncn2[C@@H]1O[C@H](CO)C[C@H]1O", "test system": "liver microsomes", "conditions": "1 µM", "measurement": "microsomal CLint", "result": "142 µL/min/mg"}
{"SMILES": "Cn1nc2c(=O)n(C3CC3)nc(C3CC3)c2c1Cc1ccc(C(F)(F)F)c(F)c1", "test system": "liver microsomes", "conditions": "0.5 µM, pH 7.4", "measurement": "microsomal CLint", "result": "4.6 µL/min/mg"}
{"SMILES": "NC(=O)N1c2ccccc2C=Cc2ccccc21", "test system": "liver microsomes", "conditions": "1 µM", "measurement": "microsomal CLint", "result": "< 3 µL/min/mg"}
{"SMILES": "CCn1cc(C)c2c(C(O)c3ccc(Cl)c(F)c3)n(C)nc2c1=O (stereo not shown)", "test system": "liver microsomes", "conditions": "0.5 µM, pH 7.4", "measurement": "microsomal CLint", "result": "23 µL/min/mg"}
{"SMILES": "O=C1CC[C@H](N2Cc3cc(N4CCN(CC5CCN(c6ccc([C@@H]7c8ccc(O)cc8CC[C@@H]7c7ccccc7)cc6)CC5)CC4)ccc3C2=O)C(=O)N1", "test system": "hepatocytes", "conditions": "1 µM", "measurement": "hepatocyte CLint", "result": "13 µL/min/10⁶ cells"}
{"SMILES": "CCC(CC)COC(=O)[C@H](C)N[P@@](=O)(OC[C@@H]1C[C@@H](O)[C@H](n2cnc3c(N)ncnc32)O1)Oc1ccccc1", "test system": "liver microsomes", "conditions": "1 µM", "measurement": "microsomal CLint", "result": "2610 µL/min/mg"}
{"SMILES": "C[C@]1(C(=O)[C@H](Cc2ccccc2)NC(=O)[C@@H]2COCCCCCC(=O)N3C[C@H](F)C[C@H]3C(=O)N2)CO1", "test system": "liver microsomes", "conditions": "2 µM, 1 h", "measurement": "scaled CLint", "result": "93.1 mL/min/kg"}
{"SMILES": "Cn1nc2c(=O)n(C3CC3)ncc2c1[C@](O)(c1cnc(C(F)(F)F)c(Cl)c1)C(F)(F)F", "test system": "hepatocytes", "conditions": "0.5 µM, pH 7.4", "measurement": "hepatocyte CLint", "result": "< 0.5 µL/min/10⁶ cells"}
{"SMILES": "C[C@]1(C(=O)[C@H](CC2=CCCC2)NC(=O)[C@@H]2COCCCCCC(=O)N3C[C@H](F)C[C@H]3C(=O)N2)CO1", "test system": "liver microsomes", "conditions": "2 µM, 1 h", "measurement": "scaled CLint", "result": "150 mL/min/kg"}
{"SMILES": "CCN(CCN)c1ccc(Nc2cc(NC3CC3)n3ncc(C#N)c3n2)cc1-n1cnnc1", "test system": "liver microsomes", "measurement": "scaled CLint", "result": "< 6.8 mL/min/kg"}
{"SMILES": "Cn1nc2c(=O)n(C3CC3)cnc2c1[C@](O)(c1cnc(C(F)(F)F)c(Cl)c1)C(F)(F)F", "test system": "hepatocytes", "conditions": "0.5 µM, pH 7.4", "measurement": "hepatocyte CLint", "result": "0.5 µL/min/10⁶ cells"}
{"SMILES": "CC(C)C[C@H](NC(=O)[C@@H]1COCCCCCC(=O)N2CC[C@H]2C(=O)N1)C(=O)[C@@]1(C)CO1", "test system": "liver microsomes", "conditions": "2 µM, 1 h", "measurement": "scaled CLint", "result": "29 mL/min/kg"}
{"SMILES": "Cn1c(=O)c2c(ncn2C)n(C)c1=O", "test system": "hepatocytes", "conditions": "0.5 µM, pH 7.4", "measurement": "hepatocyte CLint", "result": "1.85 µL/min/10⁶ cells"}
{"SMILES": "CC(C)C[C@H](NC(=O)[C@@H]1COCCCCCC(=O)N2C[C@H](F)C[C@H]2C(=O)N1)C(=O)[C@@]1(C)CO1", "test system": "liver microsomes", "conditions": "2 µM, 1 h", "measurement": "scaled CLint", "result": "32.4 mL/min/kg"}
